pIC50: −log10 of the molar value.

For assay [1], the target named is Human immunodeficiency virus type 1 reverse transcriptase (Human immunodeficiency virus 1) (UniProt Q72547). The assay is described as follows: Inhibition against HIV-1 wild type reverse transcriptase […].
In assay [2] the target is Human immunodeficiency virus type 1 reverse transcriptase (Human immunodeficiency virus 1, UniProt Q72547, Y188L). The assay is described as follows: Inhibitory concentration against HIV-1 mutant Y188L reverse transcriptase. In outline: (§1)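 HIV-1 RT is at 0.63 nM in 50 mM Tris pH 7.8 with 4 mM DTT, 60 mM NaCl, 2 mM MgCl2, 0.02% Chaps, 4.8 μg/mL poly(rC)/oligo(dG) and 0.45 μM [3H]dGTP. Incubation is 30 min at room temperature in triplicate wells; [3H] incorporation is read after acid precipitation, minus EDTA background.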

Assay [3] addresses Human immunodeficiency virus type 1 reverse transcriptase (Human immunodeficiency virus 1, UniProt Q72547, K103N). The assay is described as follows: Inhibition against HIV-1 mutant K103N reverse transcriptase […].
Assay [4] addresses Human immunodeficiency virus type 1 reverse transcriptase (Human immunodeficiency virus 1, UniProt Q72547, P236L). The assay is described as follows: Inhibition against HIV-1 mutant P236L reverse transcriptase […].
Assay [5] concerns the target Human immunodeficiency virus type 1 reverse transcriptase (Human immunodeficiency virus 1, UniProt Q72547). The assay is described as follows: Inhibitory concentration against HIV-1 wild type reverse transcriptase. Put shortly: as §1
Assay [6] relates to Human immunodeficiency virus type 1 reverse transcriptase (Human immunodeficiency virus 1), Q72547 [[…]]. The assay is described as follows: Inhibition against HIV-1 mutant Y188L reverse transcriptase at 1 mM.
Assay [7] relates to Human immunodeficiency virus type 1 reverse transcriptase (Human immunodeficiency virus 1), Q72547 [Y181C]. The assay is described as follows: Inhibition against HIV-1 mutant Y181C reverse transcriptase at 1 mM.
The target in assay [8] is Human immunodeficiency virus type 1 reverse transcriptase (Human immunodeficiency virus 1, UniProt Q72547, G190A). The assay is described as follows: Inhibition against HIV-1 mutant G190A reverse transcriptase […].
The target in assay [9] is Human immunodeficiency virus type 1 reverse transcriptase (Human immunodeficiency virus 1, UniProt Q72547, V106A). The assay is described as follows: Inhibition against HIV-1 mutant V106A reverse transcriptase […].
For assay [10], the target named is Human immunodeficiency virus type 1 reverse transcriptase (Human immunodeficiency virus 1, UniProt Q72547, Y181C). The assay is described as follows: Inhibitory concentration against HIV-1 mutant Y181C reverse transcriptase. Put shortly: as §1

What is called inhibition is the share of the control response that was lost under treatment. A higher inhibition goes with a strong effect. As a reminder, the pIC50 is −log10 of the IC50, conventionally taken in molar units. As to `CCN1c2ncccc2C(=O)N(C)c2ccc(-c3c[nH]c4ccc(OC)cc34)nc21`, the inhibition is 61% in assay [1], 58% in assay [6] and 45% in assay [7]. For the same compound, the pIC50 in assay [2] was 6.14; in assay [3] it was 6.03; in assay [4], 6.39; in assay [5], 6.70; in assay [8], 6.22; in [9], 5.51. This compound gave a pIC50 in assay [10] of 6.64.
For `CCN1c2ncccc2C(=O)N(C)c2ccc(-c3c[nH]c4cnccc34)nc21`, the inhibition was found to be 94% in assay [1], 64% in [6] and 81% in assay [7]. Further, the pIC50 in assay [2] was 6.42; in [3], 7.49; in assay [4] it was over 9.00; in assay [5], 7.36; in assay [8] it was 7.72; in [9], 6.64. The compound further had a pIC50 in [10] of 7.01.
`CCN1c2ncccc2C(=O)N(C)c2ccc(-c3c[nH]c4ccncc34)nc21`: the inhibition was 87% in assay [1], 3% in assay [6] and 66% in assay [7]. Also, the negative-log IC50 (pIC50) in assay [5] is 6.89; in assay [10] it was 6.65.
For `CCN1c2ncccc2C(=O)N(C)c2ccc(-c3c[nH]c4cccnc34)nc21`, the figures for the inhibition in assay [1], in [6] and in assay [7] were 21%, 37% and 18%, respectively.
As to `CCN1c2ncccc2C(=O)N(C)c2ccc(-c3c[nH]c4ccc(F)cc34)nc21`, the inhibition in assay [1] is 63%; in assay [6] it was 17%; in [7], 59%. In addition, the pIC50 was 6.15 in assay [5] and 6.26 in [10].
For `CCN1c2ncccc2C(=O)N(C)c2ccc(-c3cc[nH]c3)nc21`, the inhibition in assay [1] worked out at 95%; in assay [6] it was 78%; in assay [7], 91%. For the same compound, the pIC50 in assay [2] was 7.00; in assay [5] it was 7.48; in assay [8], 6.49; in assay [9] it was 6.00; in assay [10], 7.30.
As to `CCN1c2ncccc2C(=O)N(C)c2ccc(-c3c[nH]c4ccccc34)nc21`, the inhibition in assay [1] came out at 96%; in assay [6], 72%; in assay [7], 93%. The negative logarithm of the IC50 (pIC50) in assay [2] is 7.05; in assay [3], 7.01; in assay [4], 7.10; in assay [5] it was 7.55; in [8], 7.92; in [9], 7.31. Moreover, the pIC50 in assay [10] is 7.55.
Regarding `CCN1c2ncccc2C(=O)N(C)c2ccc(-c3c[nH]c4ncccc34)nc21`, the values for the inhibition in assay [1], in [6] and in [7] were 76%, 39% and 70%, respectively. For the same compound, the negative logarithm of the IC50 (pIC50) in assay [2] is 5.89; in assay [5], 6.68; in assay [10], 6.70.

Values taken from ChEMBL document CHEMBL1130325, “Novel non-nucleoside inhibitors of human immunodeficiency virus type 1 reverse transcriptase. 6. 2-Indol-3-yl- and 2-azaindol-3-yl-dipyridodiazepinones” (J Med Chem, 1997).
